Experiments:
Mus musculus [1] = assay: […] induction of Thyl+ antigen expression on murine bone marrow cells at the concentration of 3.2 uM(Fraction A).(Control group); assay type: functional
Method in brief: (§1)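 Bone marrow from female C57 BL/6 mice, 5–8 weeks old, separated on a discontinuous BSA gradient. Fraction A (lowest density) and fraction B (next lowest) resuspended at 10⁶ cells/mL in HBSS with 5% BSA. Cells incubated 24 h with one compound concentration, then stained directly with FITC anti-Thy1 and counted by epifluorescence microscopy. % Thy1⁺ cells recorded for treated and control cultures.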

Mus musculus [2] = assay: Proliferation induced by the mitogen alone-Concanavalin A (control blastogenesis), in mice cells dosed at 5 ug/mL; assay type: functional; design: unit not given here
Method in brief: (§2)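 Splenocytes from female DBA/2 mice, 6–9 weeks old; red cells lysed with cold 0.17 M NH₄Cl. Cells plated at 5 × 10⁶ cells/mL in RPMI 1640 with 5% FCS, with compound (5–80 μg/mL range) and Con A, PWM or PHA at a batch-optimized concentration. Cultured 72 h at 37 °C, 5% CO₂, with [³H]thymidine for the final 24 h, read by scintillation. Triplicate wells; mean ± SD of three cultures.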

Mus musculus [3] = assay: […] induction of Thyl+ antigen expression on murine bone marrow cells at the concentration of 3.2 uM(Fraction A).(treated); assay type: functional; method in brief: as §1
Mus musculus [4] = assay: Percent of restoration in nude mice (in vivo); assay type: functional
Method in brief: (§3)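 Female nu/nu mice, 6–9 weeks old, dosed by gastric tube in 0.2 mL 2% arabic gum with 0.1% Tween-80; controls received vehicle only. Spleens taken 24 h later and splenocytes prepared. Thy1⁺ cells counted by direct FITC anti-Thy1 staining under epifluorescence. Five animals per group, mean ± SD.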

Mus musculus [5] = assay: Percent of Thyl+ positive cells / spleen x 10 e6 in nude mice (in vivo); assay type: functional; method in brief: as §3
Mus musculus [6] = organism: Mus musculus; assay: Proliferation induced by the mitogen alone-PWM (control blastogenesis), in Mice cells at a dose of 10 ug/mL; assay type: functional; design: unit not given here; method in brief: as §2
Mus musculus [7] = assay: […] induction of Thyl+ antigen expression on murine bone marrow cells at the concentration of 3.2 uM(Fraction B).(treated); assay type: functional; method in brief: as §1
Mus musculus [8] = organism: Mus musculus; assay: Maximal proliferation induced in the presence of the mitogen-PHA ( stimulated blastogenesis) in Mice cells at a dose of 10 ug/mL
Mus musculus [9] = assay: […] induction of Thyl+ antigen expression on murine bone marrow cells at the concentration of 3.2 uM(Fraction B).(Control group); assay type: functional; method in brief: as §1
Mus musculus [10] = assay: Maximal proliferation induced in the presence of the mitogen-Concanavalin A (stimulated blastogenesis) in mice cells dosed at 5 ug/mL; assay type: functional; design: unit not given here; method in brief: as §2
Mus musculus [11] = assay: Percent of restoration of T- cell markers in nude mice (in vivo); assay type: functional; method in brief: as §3
Mus musculus [12] = organism: Mus musculus; assay: Maximal proliferation induced in the presence of the mitogen-PWM ( stimulated blastogenesis) in Mice cells at a dose of 10 ug/mL; assay type: functional; design: unit not given here; method in brief: as §2
Mus musculus [13] = organism: Mus musculus; assay: Proliferation induced by the mitogen alone-PHA (control blastogenesis), in Mice cells at a dose of 5 ug/mL; assay type: functional; design: unit not given here; method in brief: as §2
Mus musculus [14] = assay: Percent of Thyl+ positive cells, in nude mice (in vivo); assay type: functional; method in brief: as §3
Mus musculus [15] = assay: […] induction of Thyl+ antigen expression on murine bone marrow cells at the concentration of 7 uM(Fraction A).(Control group); assay type: functional; method in brief: as §1
Mus musculus [16] = assay: […] induction of Thyl+ antigen expression on murine bone marrow cells at the concentration of 7 uM(Fraction B).(Control group); assay type: functional; method in brief: as §1
Mus musculus [17] = organism: Mus musculus; assay: Maximal proliferation induced by the test compound in the presence of the mitogen-PHA ( stimulated blastogenesis) in Mice cells at a dose of 10 ug/mL; assay type: functional; method in brief: as §2
Mus musculus [18] = assay: […] induction of Thyl+ antigen expression on murine bone marrow cells at the concentration of 7 uM(Fraction B).(treated); assay type: functional; method in brief: as §1
Mus musculus [19] = organism: Mus musculus; assay: Proliferation induced by the mitogen alone-PWM (control blastogenesis), in Mice cells at a dose of 40 ug/mL; assay type: functional; design: unit not given here
Method in brief: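 Splenocytes from female DBA/2 mice aged 6–9 weeks, red cells lysed with cold 0.17 M NH4Cl, cultured at 5 × 10⁶ cells/mL in RPMI 1640 with 5% FCS. Pokeweed mitogen added at a batch-adjusted optimal level, 72 h at 37 °C, 5% CO2. [³H]thymidine pulse for the final 24 h, then scintillation counting. Triplicates; mean ± SD of three cultures.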

Mus musculus [20] = assay: […] induction of Thyl+ antigen expression on murine bone marrow cells at the concentration of 7 uM(Fraction A).(treated)); assay type: functional; method in brief: as §1
Mus musculus [21] = organism: Mus musculus; assay: Maximal proliferation induced in the presence of the mitogen-PWM ( stimulated blastogenesis) in Mice cells at a dose of 40 ug/mL; assay type: functional; design: unit not given here; method in brief: as §2
Mus musculus [22] = organism: Mus musculus; assay: Proliferation induced by the mitogen alone-PHA (control blastogenesis), in Mice cells at a dose of 10 ug/mL; assay type: functional; method in brief: as §2
Mus musculus [23] = assay: […] induction of Thyl+ antigen expression on murine bone marrow cells at the concentration of 2.9 uM(Fraction A).(Control group); assay type: functional; method in brief: as §1
Mus musculus [24] = assay: […] induction of Thyl+ antigen expression on murine bone marrow cells at the concentration of 2.9 uM(Fraction B).(treated); assay type: functional; method in brief: as §1
Mus musculus [25] = assay: […] induction of Thyl+ antigen expression on murine bone marrow cells at the concentration of 2.9 uM(Fraction A).(treated); assay type: functional; method in brief: as §1
Mus musculus [26] = assay: […] induction of Thyl+ antigen expression on murine bone marrow cells at the concentration of 2.9 uM(Fraction B).(Control group); assay type: functional; method in brief: as §1
Mus musculus [27] = assay: […] induction of Thyl+ antigen expression on murine bone marrow cells at the concentration of 3 uM(Fraction B).(treated); assay type: functional; method in brief: as §1
Mus musculus [28] = assay: […] induction of Thyl+ antigen expression on murine bone marrow cells at the concentration of 3 uM(Fraction A).(treated); assay type: functional; method in brief: as §1
Mus musculus [29] = assay: […] induction of Thyl+ antigen expression on murine bone marrow cells at the concentration of 3 uM(Fraction A).(Control group); assay type: functional; method in brief: as §1
Mus musculus [30] = assay: […] induction of Thyl+ antigen expression on murine bone marrow cells at the concentration of 3 uM(Fraction B).(Control group); assay type: functional; method in brief: as §1
Mus musculus [31] = assay: […] induction of Thyl+ antigen expression on murine bone marrow cells at the concentration of 2.7 uM(Fraction A).(treated); assay type: functional; method in brief: as §1
Mus musculus [32] = assay: […] induction of Thyl+ antigen expression on murine bone marrow cells at the concentration of 2.7 uM(Fraction B).(treated); assay type: functional; method in brief: as §1
Mus musculus [33] = assay: […] induction of Thyl+ antigen expression on murine bone marrow cells at the concentration of 2.7 uM(Fraction B).(Control group); assay type: functional; method in brief: as §1
Mus musculus [34] = assay: […] induction of Thyl+ antigen expression on murine bone marrow cells at the concentration of 2.7 uM(Fraction A).(Control group); assay type: functional; method in brief: as §1
Mus musculus [35] = assay: […] induction of Thyl+ antigen expression on murine bone marrow cells at the concentration of 2.5 uM(Fraction A).(treated); assay type: functional; method in brief: as §1
Mus musculus [36] = assay: […] induction of Thyl+ antigen expression on murine bone marrow cells at the concentration of 2.5 uM(Fraction B).(Control group); assay type: functional; method in brief: as §1
Mus musculus [37] = assay: […] induction of Thyl+ antigen expression on murine bone marrow cells at the concentration of 2.5 uM(Fraction B).(treated); assay type: functional; method in brief: as §1
Mus musculus [38] = assay: […] induction of Thyl+ antigen expression on murine bone marrow cells at the concentration of 2.5 uM(Fraction A).(Control group); assay type: functional; method in brief: as §1

Work on CCCCC1CCN(c2ccc(N)cc2C(=O)c2ccc(Cl)cc2)CC1 yielded a Differentiation (Mus musculus [1]) of 3.8%, a Proliferative response (Mus musculus [2]) of 211.8 and a Differentiation (Mus musculus [3]) of 4.2%. The Restoration (Mus musculus [4]) was 0.6%, the Thylpositive cells/spleen (Mus musculus [5]) was 2.05e+06 cells/spleen and the Proliferative response (Mus musculus [6]) was 78.4. The Differentiation (Mus musculus [7]) was 6.4%, the Proliferative response (Mus musculus [8]) was 59.1 and the Differentiation (Mus musculus [9]) was 5.2%. For the same molecule, the Proliferative response (Mus musculus [10]) was 289.2, the Restoration (Mus musculus [11]) was 3.6% and the Proliferative response (Mus musculus [12]) was 81.7. For the same molecule, the Proliferative response (Mus musculus [13]) was 51.3 and the Thylpositive cells (Mus musculus [14]) was 3.5%.
For CC1CCN(c2ccc(N)cc2C(=O)c2ccc(Cl)cc2)CC1, the Differentiation (Mus musculus [15]) was 5.6%, the Differentiation (Mus musculus [16]) was 5% and the Proliferative response (Mus musculus [2]) was 194.5. The Proliferative response (Mus musculus [17]) was 43.5, the Restoration (Mus musculus [4]) was 24.5% and the Thylpositive cells/spleen (Mus musculus [5]) was 6.65e+06 cells/spleen. It also gave a Differentiation (Mus musculus [18]) of 11.4%, a Proliferative response (Mus musculus [19]) of 36.5 and a Differentiation (Mus musculus [20]) of 11.5%. For the same molecule, the Proliferative response (Mus musculus [21]) was 101.9, the Proliferative response (Mus musculus [22]) was 12.8 and the Proliferative response (Mus musculus [10]) was 269.5. It also gave a Restoration (Mus musculus [11]) of 14.3% and a Thylpositive cells (Mus musculus [14]) of 6.9%.
CC1CCN(c2ccc(N)cc2C(=O)c2ccc(Cl)cc2)CC1C (stereo not drawn) showed a Proliferative response (Mus musculus [2]) of 48.6, a Differentiation (Mus musculus [23]) of 6.1% and a Differentiation (Mus musculus [24]) of 3%. It also gave a Proliferative response (Mus musculus [19]) of 67.3, a Differentiation (Mus musculus [25]) of 8.8% and a Proliferative response (Mus musculus [21]) of 75.8. For the same molecule, the Proliferative response (Mus musculus [10]) was 50.2 and the Differentiation (Mus musculus [26]) was 6.1%.
Work on Nc1ccc(N2CCC(c3ccccc3)CC2)c(C(=O)c2ccc(Cl)cc2)c1 yielded a Proliferative response (Mus musculus [2]) of 263.2, a Differentiation (Mus musculus [27]) of 6.4% and a Differentiation (Mus musculus [28]) of 7%. For the same molecule, the Restoration (Mus musculus [4]) was 7.4%, the Thylpositive cells/spleen (Mus musculus [5]) was 3.2e+06 cells/spleen and the Proliferative response (Mus musculus [6]) was 95.7. For the same molecule, the Differentiation (Mus musculus [29]) was 3.8%, the Proliferative response (Mus musculus [8]) was 54.4 and the Proliferative response (Mus musculus [10]) was 294.1. The Differentiation (Mus musculus [30]) was 5.2%, the Restoration (Mus musculus [11]) was 12.5% and the Proliferative response (Mus musculus [12]) was 115.3. The Proliferative response (Mus musculus [13]) was 59.9 and the Thylpositive cells (Mus musculus [14]) was 5.5%.
With CC1CCCCN1c1ccc(N)cc1C(=O)c1ccc(Cl)cc1 (stereo not drawn) the Differentiation (Mus musculus [31]) was 6%, the Proliferative response (Mus musculus [2]) was 131.5 and the Differentiation (Mus musculus [32]) was 4.4%. For the same molecule, the Proliferative response (Mus musculus [19]) was 55.8, the Differentiation (Mus musculus [33]) was 5% and the Proliferative response (Mus musculus [21]) was 58.1. The Proliferative response (Mus musculus [10]) was 295 and the Differentiation (Mus musculus [34]) was 5.6%.
CCOC(=O)Nc1ccc(N2CCC(C)CC2)c(C(=O)c2ccc(Cl)cc2)c1 was tested, and the Differentiation (Mus musculus [35]) was 11.6%, the Proliferative response (Mus musculus [2]) was 8 and the Differentiation (Mus musculus [36]) was 6.1%. It also gave a Restoration (Mus musculus [4]) of 3.3%, a Thylpositive cells/spleen (Mus musculus [5]) of 2.5e+06 cells/spleen and a Differentiation (Mus musculus [37]) of 5.5%. It also gave a Differentiation (Mus musculus [38]) of 6.1%, a Proliferative response (Mus musculus [10]) of 16.3 and a Restoration (Mus musculus [11]) of 3.2%. It also gave a Thylpositive cells (Mus musculus [14]) of 3.4%.
